In BindingDB's records for doi:10.1021/jm00014a008 (Sterling Winthrop Research, 1995) one finds IC50 data, which are given here for one compound.

One may read the IC50 as the midpoint of a concentration-inhibition curve. A lower IC50 goes with higher potency.

This experiment has as its target Sodium channel protein type 5 subunit alpha (Homo sapiens, UniProt Q14524). Nature of the experiment: Blockade of Na+ current in frog oocytes expressing human cardiac sodium channel (HH1). A digest of the protocol: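 HH1 transcripts injected into Xenopus laevis oocytes, incubated at room temperature 24–72 h. Two-microelectrode voltage clamp (3 M KCl electrodes), bath NaCl 140, KCl 2, CaCl2 1.8, MgCl2 1, HEPES 5 mM, pH 7.5, 21–23 °C. Holding −100 mV; peak current at the I–V maximum measured before and after test agent; IC50 in μM.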

The structures appear in SMILES notation.

Chain of Sodium channel protein type 5 subunit alpha (Q14524 whole entry): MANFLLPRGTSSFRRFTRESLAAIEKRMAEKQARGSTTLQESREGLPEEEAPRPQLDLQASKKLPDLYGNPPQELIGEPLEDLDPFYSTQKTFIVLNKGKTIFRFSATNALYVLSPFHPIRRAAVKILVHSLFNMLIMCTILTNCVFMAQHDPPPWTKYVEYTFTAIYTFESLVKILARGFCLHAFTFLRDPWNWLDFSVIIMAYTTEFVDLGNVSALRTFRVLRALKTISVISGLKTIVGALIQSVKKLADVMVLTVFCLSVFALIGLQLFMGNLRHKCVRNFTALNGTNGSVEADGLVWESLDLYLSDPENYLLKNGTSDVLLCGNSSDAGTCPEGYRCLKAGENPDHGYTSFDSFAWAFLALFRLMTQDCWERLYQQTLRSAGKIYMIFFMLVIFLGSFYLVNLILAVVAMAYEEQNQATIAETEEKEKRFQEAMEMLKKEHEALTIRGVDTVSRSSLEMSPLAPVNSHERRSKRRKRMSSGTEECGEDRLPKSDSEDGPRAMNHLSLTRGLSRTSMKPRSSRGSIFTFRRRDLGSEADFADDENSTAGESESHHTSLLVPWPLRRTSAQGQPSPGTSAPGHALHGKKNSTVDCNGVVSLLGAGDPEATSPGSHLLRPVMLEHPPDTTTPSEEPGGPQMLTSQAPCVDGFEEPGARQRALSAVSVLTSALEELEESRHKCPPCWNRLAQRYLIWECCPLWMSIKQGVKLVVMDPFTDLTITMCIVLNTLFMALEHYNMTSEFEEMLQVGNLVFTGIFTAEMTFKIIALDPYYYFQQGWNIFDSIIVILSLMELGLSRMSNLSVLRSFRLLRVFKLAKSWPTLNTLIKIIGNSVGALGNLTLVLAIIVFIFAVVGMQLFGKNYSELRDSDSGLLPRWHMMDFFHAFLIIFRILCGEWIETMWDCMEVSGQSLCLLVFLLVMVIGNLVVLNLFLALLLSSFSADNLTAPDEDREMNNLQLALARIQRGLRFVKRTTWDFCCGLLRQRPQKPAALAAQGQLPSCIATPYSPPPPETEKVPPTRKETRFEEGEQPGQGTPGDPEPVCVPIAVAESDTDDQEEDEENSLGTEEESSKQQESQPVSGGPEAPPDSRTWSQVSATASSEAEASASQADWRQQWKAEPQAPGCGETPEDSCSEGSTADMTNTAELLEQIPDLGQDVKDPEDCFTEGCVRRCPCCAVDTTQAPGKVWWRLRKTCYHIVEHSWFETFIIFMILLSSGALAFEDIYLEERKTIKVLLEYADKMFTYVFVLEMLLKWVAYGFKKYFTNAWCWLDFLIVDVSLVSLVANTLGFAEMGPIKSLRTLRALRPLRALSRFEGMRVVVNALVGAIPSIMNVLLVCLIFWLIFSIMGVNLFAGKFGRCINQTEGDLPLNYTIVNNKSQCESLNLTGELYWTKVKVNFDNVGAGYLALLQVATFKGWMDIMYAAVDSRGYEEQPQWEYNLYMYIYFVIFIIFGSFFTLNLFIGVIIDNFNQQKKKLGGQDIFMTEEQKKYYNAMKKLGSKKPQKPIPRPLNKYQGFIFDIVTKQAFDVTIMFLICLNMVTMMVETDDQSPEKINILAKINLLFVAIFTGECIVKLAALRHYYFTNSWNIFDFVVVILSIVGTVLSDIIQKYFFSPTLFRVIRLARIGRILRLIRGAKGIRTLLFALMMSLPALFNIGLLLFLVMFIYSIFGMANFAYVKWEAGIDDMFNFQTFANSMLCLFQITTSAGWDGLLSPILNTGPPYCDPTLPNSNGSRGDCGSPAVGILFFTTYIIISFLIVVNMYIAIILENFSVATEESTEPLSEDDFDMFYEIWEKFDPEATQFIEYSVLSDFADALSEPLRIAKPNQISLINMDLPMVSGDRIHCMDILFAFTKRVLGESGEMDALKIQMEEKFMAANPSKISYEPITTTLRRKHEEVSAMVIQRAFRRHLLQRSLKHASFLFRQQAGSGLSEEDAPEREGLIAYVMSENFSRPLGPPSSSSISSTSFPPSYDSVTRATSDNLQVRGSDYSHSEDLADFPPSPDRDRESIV

`CSc1ccc([C@H]2N=C(OCc3ccc(NS(C)(=O)=O)cc3)N(C)Cc3ccccc32)cc1`: the IC50 is above 30 µM.
